Laboratory results: ChEMBL document CHEMBL4373651, “Indole compounds with N-ethyl morpholine moieties as CB2 receptor agonists for anti-inflammatory management of pain: synthesis and biological evaluation” (Medchemcomm, 2019)
pEC50: −log10 of the molar value. Calls of active or inactive are those of the source.

What was measured:
Cannabinoid receptor 1 = Cannabinoid receptor 1 (Homo sapiens, UniProt P21554); assay: Agonist activity at human CB1 receptor expressed in CHO cells coexpressing Galpha16 assessed as reduction in forsklin-induced cAMP production incubated for 30 mins by cAMP Hunter assay based […] analysis; assay type: cell-based; details: read-out: EC50
Summary of the method: (§1)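 CHO cells expressing human CB1 or CB2 with Gα16, seeded overnight at 37 °C. Test compounds in stimulation buffer with 1 mM IBMX, 0.25% BSA and forskolin, 30 min at 37 °C. Cells lysed, cAMP read by enzyme fragment complementation chemiluminescence kit. Triplicate per dilution. Efficacy relative to CP-55940 reference run twice per plate. EC50 from means.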

Cannabinoid receptor 2 = Cannabinoid receptor 2 (Homo sapiens, UniProt P34972); assay: Agonist activity at human CB2 receptor expressed in CHO cells coexpressing Galpha16 assessed as reduction in forsklin-induced cAMP production incubated for 30 mins by cAMP Hunter assay based […] analysis; assay type: functional, cell-based; details: read-out: EC50; summary of the method: as §1
Rattus norvegicus [1] = assay: (§2) Antiinflammatory hyperalgesic activity against complete freund's adjuvant-induced mechanical hyperalgesic Sprague-Dawley rat model assessed as increase in paw withdraw latency at 0.0025 to 10 mg/kg, ip pretreated with CFA for 24 hrs followed by compound administration and measured at 1 hr to 12 hrs by analgesiometer analysis; assay type: functional, organism-based
Summary of the method: (§3)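 Male Sprague-Dawley rats, 180–200 g. Baseline mechanical paw withdrawal threshold taken with analgesiometer pressure on left hind paw, cut-off 250 g, endpoint complete withdrawal. Intraplantar 50% CFA (50 µL in 0.9% saline) under isoflurane. At 24 h, pre-drug threshold, then single i.p. dose of 0.0025–10 mg kg-1, antagonist combination or vehicle (2 mL kg-1). Thresholds read 1–24 h after dosing. % reversal = (post − pre)/(baseline − pre) × 100.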

Rattus norvegicus [2] = assay: as §2, with “as” for “as increase in”, “24” for “1 hr to 12”; assay type: functional, organism-based; summary of the method: as §3
Rattus norvegicus [3] = assay: Antiinflammatory hyperalgesic activity against ip dosed complete freund's adjuvant-induced mechanical hyperalgesic Sprague-Dawley rat model assessed as increase in […] pretreated with CFA for 24 hrs followed by compound administration and measured at 1 hr by analgesiometer analysis; assay type: functional; summary of the method: as §3
Rattus norvegicus [4] = assay: as §2, with “at” for “at 0.0025 to”, “compound and 0.5 mg/kg CB1 receptor antagonist, AM281” for “compound”, “administration” for “administration and measured at 1 hr to 12 hrs”; assay type: functional, organism-based; summary of the method: as §3
Rattus norvegicus [5] = assay: Antiinflammatory hyperalgesic activity against complete freund's adjuvant-induced mechanical hyperalgesic Sprague-Dawley rat model assessed as paw withdraw latency at 10 mg/kg, ip pretreated with CFA for 24 hrs followed by compound and 1 mg/kg CB2 receptor antagonist, SR144528 administration by analgesiometer analysis; assay type: functional, organism-based; summary of the method: as §3
Rattus norvegicus [6] = assay: (§4) Antiinflammatory hyperalgesic activity against complete freund's adjuvant-induced mechanical hyperalgesic Sprague-Dawley rat model assessed as decrease in IL-1 beta production in paw skin at 10 mg/kg, ip pretreated with CFA for 24 hrs followed by compound administration and measured after 1 hr by ELISA relative to control; assay type: functional
Summary of the method: (§5)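 Male Sprague-Dawley rats, 180–200 g, isoflurane anaesthesia. Left hind paw given intraplantar 50% CFA (50 µL in 0.9% saline), or saline. At 24 h, single i.p. dose of drug, antagonist, combination or vehicle (2 mL kg-1). 1 h after dosing, paw skin taken and homogenised in ice-cold buffer with protease inhibitor, then centrifuged. IL-1β, IL-6 and TNF-α in supernatant by ELISA. n = 6, one-way ANOVA with Tukey test.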

Rattus norvegicus [7] = assay: as §4, with “IL-6” for “IL-1 beta”; assay type: functional; summary of the method: as §5
Rattus norvegicus [8] = assay: as §4, with “TNF alpha” for “IL-1 beta”; assay type: functional; summary of the method: as §5
Rattus norvegicus [9] = assay: as §4, with “compound and 0.5 mg/kg CB1 receptor antagonist, AM281” for “compound”, “ELISA” for “ELISA relative to control”; assay type: functional, organism-based; summary of the method: as §5
Rattus norvegicus [10] = assay: as §4, with “IL-6” for “IL-1 beta”, “compound and 0.5 mg/kg CB1 receptor antagonist, AM281” for “compound”, “ELISA” for “ELISA relative to control”; assay type: functional, organism-based; summary of the method: as §5
Rattus norvegicus [11] = assay: as §4, with “TNF-alpha” for “IL-1 beta”, “compound and 0.5 mg/kg CB1 receptor antagonist, AM281” for “compound”, “ELISA” for “ELISA relative to control”; assay type: functional, organism-based; summary of the method: as §5
Rattus norvegicus [12] = assay: as §4, with “reduction” for “decrease”, “compound and 1 mg/kg CB2 receptor antagonist, SR144528” for “compound”, “ELISA” for “ELISA relative to control”; assay type: functional, organism-based; summary of the method: as §5
Rattus norvegicus [13] = assay: as §4, with “reduction” for “decrease”, “IL-6” for “IL-1 beta”, “compound and 1 mg/kg CB2 receptor antagonist, SR144528” for “compound”, “ELISA” for “ELISA relative to control”; assay type: functional, organism-based; summary of the method: as §5
Rattus norvegicus [14] = assay: as §4, with “reduction” for “decrease”, “TNF-alpha” for “IL-1 beta”, “compound and 1 mg/kg CB2 receptor antagonist, SR144528” for “compound”, “ELISA” for “ELISA relative to control”; assay type: functional, organism-based; summary of the method: as §5
[15] = Selectivity ratio of EC50 for human CB1 receptor expressed in CHO cells coexpressing Galpha16 to EC50 for human CB2 receptor expressed in CHO cells coexpressing Galpha16
Summary of the method: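 Ratio of EC50 values from the CB1 and CB2 cAMP assays in CHO-Gα16 cells: 30 min compound exposure at 37 °C with 1 mM IBMX and forskolin, chemiluminescent cAMP read-out, triplicates.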

Rattus norvegicus [16] = assay: (§6) Antiinflammatory hyperalgesic activity against ip dosed complete freund's adjuvant-induced mechanical hyperalgesic Sprague-Dawley rat model assessed as decrease in IL-1 beta production in paw skin pretreated with CFA for 24 hrs followed by compound administration and measured after 1 hr by ELISA; assay type: functional, organism-based; summary of the method: as §5
Rattus norvegicus [17] = assay: Antiinflammatory hyperalgesic activity against ip dosed complete freund's adjuvant-induced mechanical hyperalgesic Sprague-Dawley rat model assessed as decrease in IL-6 production in paw skin pretreated with CFA for 24 hrs followed by compound administration and measured after 1 hr by ELISA; assay type: functional, organism-based; summary of the method: as §5
Rattus norvegicus [18] = assay: Antiinflammatory hyperalgesic activity against ip dosed complete freund's adjuvant-induced mechanical hyperalgesic Sprague-Dawley rat model assessed as decrease in TNF-alpha production in paw skin pretreated with CFA for 24 hrs followed by compound administration and measured after 1 hr by ELISA; assay type: functional, organism-based; summary of the method: as §5
Rattus norvegicus [19] = assay: as §6, with “against” for “against ip dosed”, “reduction” for “decrease”, “skin at 0.1 mg/kg, ip” for “skin”; assay type: functional, organism-based; summary of the method: as §5
Rattus norvegicus [20] = assay: (§7) Antiinflammatory hyperalgesic activity against complete freund's adjuvant-induced mechanical hyperalgesic Sprague-Dawley rat model assessed as reduction in IL-6 production in paw skin at 0.1 mg/kg, ip pretreated with CFA for 24 hrs followed by compound administration and measured after 1 hr by ELISA; assay type: functional, organism-based; summary of the method: as §5
Rattus norvegicus [21] = assay: as §7, with “TNF-alpha” for “IL-6”; assay type: functional, organism-based; summary of the method: as §5

Cannabinoid receptor 2, sequence (P34972 whole entry): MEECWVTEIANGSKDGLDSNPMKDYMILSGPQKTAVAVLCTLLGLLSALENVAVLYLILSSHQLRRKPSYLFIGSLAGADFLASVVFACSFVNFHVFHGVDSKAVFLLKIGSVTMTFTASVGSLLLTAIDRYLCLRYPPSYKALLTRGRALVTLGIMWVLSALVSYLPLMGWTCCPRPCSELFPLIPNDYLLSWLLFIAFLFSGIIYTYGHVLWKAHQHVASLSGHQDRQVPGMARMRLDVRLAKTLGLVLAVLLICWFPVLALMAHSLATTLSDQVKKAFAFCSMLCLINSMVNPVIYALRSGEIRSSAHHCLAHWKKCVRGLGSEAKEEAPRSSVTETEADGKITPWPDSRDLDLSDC
Cannabinoid receptor 1, sequence (P21554 whole entry, the tested form may be a part): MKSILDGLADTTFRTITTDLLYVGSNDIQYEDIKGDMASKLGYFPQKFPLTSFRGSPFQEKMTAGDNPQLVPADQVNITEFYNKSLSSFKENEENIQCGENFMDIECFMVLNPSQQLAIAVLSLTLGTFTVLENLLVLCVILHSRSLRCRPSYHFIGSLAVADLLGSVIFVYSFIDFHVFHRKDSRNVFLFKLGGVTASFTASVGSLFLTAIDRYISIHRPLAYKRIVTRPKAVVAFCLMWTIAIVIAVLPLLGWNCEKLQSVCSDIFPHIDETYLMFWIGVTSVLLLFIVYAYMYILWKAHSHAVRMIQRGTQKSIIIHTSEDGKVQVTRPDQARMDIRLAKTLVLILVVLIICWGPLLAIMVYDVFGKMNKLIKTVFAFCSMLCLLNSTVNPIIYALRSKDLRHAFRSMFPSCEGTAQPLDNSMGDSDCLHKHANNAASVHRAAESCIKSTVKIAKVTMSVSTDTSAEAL

Cc1c(CCN2CCOCC2)c2cc(F)ccc2n1C(=O)c1cccc(Cl)c1Cl
pEC50 (Cannabinoid receptor 1): 4.53 | pEC50 (Cannabinoid receptor 2): 7.72 | Activity (Rattus norvegicus [1]): Active | Activity (Rattus norvegicus [2]): inactive | Activity (Rattus norvegicus [3]): Dose-dependent effect | ED50 (Rattus norvegicus [3]): 1.1 mg/kg | Activity (Rattus norvegicus [4]): Active | Activity (Rattus norvegicus [5]): inactive | fold change (FC) (Rattus norvegicus [6]): 1.3 | fold change (FC) (Rattus norvegicus [7]): 1.9 | fold change (FC) (Rattus norvegicus [8]): 1.1 | inhibition (Rattus norvegicus [9]): Active | inhibition (Rattus norvegicus [10]): Active | inhibition (Rattus norvegicus [11]): Active | Activity (Rattus norvegicus [12]): inactive | Activity (Rattus norvegicus [13]): inactive | Activity (Rattus norvegicus [14]): inactive | Ratio EC50 [15]: >1000 | inhibition (Rattus norvegicus [16]): Dose-dependent effect | inhibition (Rattus norvegicus [17]): Dose-dependent effect | inhibition (Rattus norvegicus [18]): Dose-dependent effect | Activity (Rattus norvegicus [19]): inactive | Activity (Rattus norvegicus [20]): inactive | Activity (Rattus norvegicus [21]): inactive
